Test results: ChEMBL document CHEMBL1155784, “Aromatic 2-chloroethyl urea derivatives and bioisosteres. Part 2: Cytocidal activity and effects on the nuclear translocation of thioredoxin-1, and the cell cycle progression” (2008)
Calls of active or inactive are those of the source. No cut-off for these calls is given here.

Tests used:
[1] = system: M21; experiment: Inhibition of nuclear translocation of thioredoxin 1 in human M21 cells at 50 uM after 18 hrs by immunocytochemistry; type: functional, cell-based
Summary of the method: (§1)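 M21 cells seeded on fibronectin-coated coverslips, held 18 h at 37 °C, then treated with compounds (5–50 µM; reference agents 0.1–40 µM) or 0.1% DMSO. Fixed in 3.7% formaldehyde, permeabilized with 0.1% saponin, and blocked in 3% BSA. Stained 1 h at 37 °C with anti-thioredoxin-1 monoclonal (1/200), then with Alexa-488 anti-mouse IgG plus DAPI for nuclei.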

[2] = system: MCF7; experiment: Cell cycle arrest in human MCF7 cells assessed as S phase accumulation at 2 times GI50 after 24 hrs by flow cytometry; type: functional
[3] = system: MCF7; experiment: Cell cycle arrest in human MCF7 cells assessed as […] phase accumulation at 2 times GI50 after 24 hrs by flow cytometry; type: functional
[4] = system: MCF7; experiment: Cell cycle arrest in human MCF7 cells assessed as G2/M phase accumulation at 2 times GI50 after 24 hrs by flow cytometry; type: functional
[5] = system: M21; experiment: Inhibition of nuclear translocation of thioredoxin 1 in human M21 cells at 10 uM after 18 hrs by immunocytochemistry; type: functional, cell-based; summary of the method: as §1
[6] = system: M21; experiment: Inhibition of nuclear translocation of thioredoxin 1 in human M21 cells at 25 uM after 18 hrs by immunocytochemistry; type: functional, cell-based; summary of the method: as §1
[7] = system: M21; experiment: Inhibition of nuclear translocation of thioredoxin 1 in human M21 cells at 0.1 uM after 18 hrs by immunocytochemistry; type: functional, cell-based; summary of the method: as §1
[8] = system: M21; experiment: Growth inhibition of human M21 cells after 48 hrs by sulforhodamine B assay; type: functional; conditions: M21, 48 h
Summary of the method: (§2)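 NCI-style sulforhodamine B assay. HT-29 (5×10³), M21 or MCF-7 (3.5×10³) cells were grown 24 h, then given DMSO-solubilized drug at 100 to 0.7 µM final (DMSO <0.5%) for 48 h. Fixed in cold 10% TCA, stained with 0.1% SRB, read at 585 nm after subtracting a day-0 plate. Inhibition is relative to DMSO controls; GI50 from at least triplicate runs.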

[9] = system: HT-29; experiment: Growth inhibition of human HT29 cells after 48 hrs by sulforhodamine B assay; type: functional; conditions: HT-29, 48 h; summary of the method: as §2
[10] = system: MCF7; experiment: Growth inhibition of human MCF7 cells after 48 hrs by sulforhodamine B assay; type: functional; conditions: MCF7, 48 h; summary of the method: as §2

Compound	Activity [1]	Activity [2] [%]	Activity [3] [%]	Activity [4] [%]	Activity [5]	other results
CC(C)(C)c1ccc(NC(=O)NCCCl)cc1	inactive	24	17	58	inactive	–
Cc1ccc(NC(=O)NCCCl)cc1C	–	–	–	–	inactive	Activity [6]: inactive
O=C(NCCCl)Nc1ccc(OC2CCCCC2)cc1	Active	29	57	14	–	–
O=C(NCCCl)Nc1ccc(C2CCCCC2)cc1	Active	13	71	16	–	–
Cc1ccc(NC2=NCCO2)cc1C	–	–	–	–	Active	–
O=C(NCCCl)Nc1ccc(I)cc1	Active	33	25	42	Active	–
O=C(NCCCl)Nc1cccc(OC2CCCC2)c1	Active	24	64	12	–	–
O=C(NCCCl)Nc1ccc2ccccc2c1	Active	–	–	–	Active	–
CC[C@]1(O)C[C@@H]2CN(CCc3c([nH]c4ccccc34)[C@@](C(=O)OC)(c3cc4c(cc3OC)N(C)[C@H]3[C@@](O)(C(=O)OC)[C@H](OC(C)=O)[C@]5(CC)C=CCN6CC[C@]43[C@@H]65)C2)C1	–	–	–	–	–	Activity [7]: inactive
O=C(NCCCl)Nc1ccc(Oc2ccccc2)cc1	–	–	–	–	inactive	Activity [6]: inactive
CC(=O)O[C@H]1C(=O)[C@@]2(C)[C@H]([C@H](OC(=O)c3ccccc3)[C@]3(O)C[C@H](OC(=O)[C@H](O)[C@@H](NC(=O)c4ccccc4)c4ccccc4)C(C)=C1C3(C)C)[C@]1(OC(C)=O)CO[C@@H]1C[C@@H]2O	–	–	–	–	–	Activity [7]: inactive
O=C(NCCCl)Nc1cccc(OCc2ccccc2)c1	inactive	–	–	–	inactive	GI50 [8]: 6.5 µM; GI50 [9]: 2.9 µM; GI50 [10]: 10 µM
COc1cc2c(c(OC)c1OC)-c1ccc(OC)c(=O)cc1[C@@H](NC(C)=O)CC2 [COLCHICINE]	–	19	19	62	–	Activity [7]: inactive
O=C(NCCCl)Nc1ccc(OC2CCCC2)cc1	Active	19	72	9	–	–
